Consider 14 compounds from ChEMBL document CHEMBL4130559, “Structure-Based Discovery of Thiosemicarbazone Metalloproteinase Inhibitors for Hemorrhage Treatment in Snakebites” (ACS Med Chem Lett, 2017).

Structures are written as SMILES.

Assay [1] relates to Snake venom. The assay is described as follows: Antihemorrhagic activity in Bothrops pauloensis crude venom injected Swiss mouse assessed as reduction in hemorrhagic halo at 1:5 venom to compound ratio administered via intradermal route. It is filed as functional. Also noted: scale not given: the % may be the effect or the level left.
Assay [2] relates to Snake venom. The assay is described as follows: Antihemorrhagic activity in Bothrops pauloensis crude venom injected Swiss mouse assessed as reduction in hemorrhagic halo at 1:1 to 1:20 venom to compound ratio administered via intradermal route. It counts as functional.
Assay [3] has as its target T1, Snake venom metalloproteinase neuwiedase (Bothrops pauloensis, UniProt Q9I9R4).
T1 sequence (Q9I9R4 whole entry): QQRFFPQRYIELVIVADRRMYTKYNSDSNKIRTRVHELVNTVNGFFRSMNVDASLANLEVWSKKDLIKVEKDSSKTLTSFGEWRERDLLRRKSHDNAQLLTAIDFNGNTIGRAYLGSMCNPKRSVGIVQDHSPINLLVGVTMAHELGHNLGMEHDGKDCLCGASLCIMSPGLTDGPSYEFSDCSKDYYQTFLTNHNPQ
Briefly: Inhibition of Bothrops pauloensis MP1 assessed as reduction in azocaseinolytic activity after 30 mins. The gist of the method:
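Purified BpMP-I (7.5 μg per reaction) was preincubated with compound for 30 min at 37 °C. It was then added to azocasein (1 mg/mL) in 0.05 M Tris–HCl pH 7.8 with 0.15 M NaCl and incubated for 30 min at 37 °C. The reaction was stopped with 20% TCA, held 30 min at room temperature and centrifuged. Supernatant was read at A405. IC50 is the concentration giving 50% loss of azocaseinolytic activity.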

Assay [4] concerns Snake venom. The assay is described as follows: Antihemorrhagic activity in Bothrops pauloensis crude venom injected Swiss mouse assessed as reduction in hemorrhagic halo at 1:1 venom to compound ratio administered via intradermal route. It is filed as functional. Also noted: scale not given: the % may be the effect or the level left.
The subject of assay [5] is Snake venom. The assay is described as follows: Antihemorrhagic activity in Bothrops pauloensis crude venom injected Swiss mouse assessed as reduction in hemorrhagic halo at 1:10 venom to compound ratio administered via intradermal route 10 mins after venom injection. It counts as functional. Also noted: scale not given: the % may be the effect or the level left. An outline of the steps: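 Treatment protocol in Swiss male mice (n = 4, 18–22 g). B. pauloensis crude venom (16.3 μg, two minimum hemorrhagic doses) was injected intradermally in the dorsal region. Compound followed 10 min later by the same route at 1:10 venom/compound (w/w). At 150 min the mice were anesthetized and killed, and the skin halo was measured by caliper. Results are percent inhibition versus venom-only controls, mean ± SD.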

Assay [6] concerns Snake venom. The assay is described as follows: Antihemorrhagic activity in Bothrops pauloensis crude venom injected Swiss mouse assessed as reduction in hemorrhagic halo at 1:20 venom to compound ratio administered via intradermal route. It counts as functional.
Assay [7] relates to Snake venom. The assay is described as follows: Antihemorrhagic activity in Bothrops pauloensis crude venom injected Swiss mouse assessed as reduction in hemorrhagic halo at 1:10 venom to compound ratio administered via intradermal route. It is filed as functional. Also noted: scale not given: the % may be the effect or the level left.

Turning to `COc1ccc(/C(CCCC(=O)O)=N/NC(N)=S)cc1`, the Activity in assay [1] was 84%; in assay [2] it was “Dose-dependent effect”; in assay [4], 41%; in assay [5] it was 31%; in assay [7], 100%. In addition, the half-inhibitory concentration (IC50) in assay [3] (read-out: IC50) was found to be 0.00177 mM. Also, the “inhibition (INH)” value in assay [6] is listed as 100%.
In the case of `NC(=S)N/N=C/c1ccc(Cl)cc1`, the IC50 in assay [3] (read-out: IC50) amounted to 4.25 mM.
As for `NC(=O)N/N=C/c1ccc(Cl)cc1`, the IC50 entry in assay [3] is reported as “Not Active”.
Regarding `COc1ccc(/C=N/NC(N)=O)cc1`, in assay [3], the IC50 entry is given as “Not Active”.
For `NC(=O)N/N=C/c1ccc(O)cc1`, the IC50 result in assay [3] was “Not Active”.
Regarding `NC(=O)N/N=C/c1ccc(O)cc1O`, the IC50 entry in assay [3] is “Not Active”.
`c1cnc2c(c1)ccc1cccnc12` [PHENANTHROLINE]: the half-maximal inhibitory concentration (IC50) in assay [3] (read-out: IC50) is 0.47 mM.
On to `NC(=O)N/N=C/c1cccc(O)c1`, for which the concentration for half-maximal inhibition (IC50) result in assay [3] is reported as “Not Active”.
As for `COc1ccc(/C(CCC(=O)O)=N/NC(N)=S)cc1`, in assay [3] (read-out: IC50), the IC50 was 0.0791 mM. For the same compound, the “inhibition (INH)” value in assay [6] came to 43%.
As to `NC(=S)N/N=C/c1ccccc1` [PHENYLTHIOSEMICARBAZONE], the IC50 in assay [3] (read-out: IC50) came out at 4.22 mM.
As for `COc1ccc(/C=N/NC(N)=S)cc1O`, the IC50 in assay [3] (read-out: IC50) is 3.41 mM.
On to `COc1ccc(/C=N/NC(N)=S)cc1`, for which, in assay [3] (read-out: IC50), the half-inhibitory concentration (IC50) was 3.01 mM.
Regarding `NC(=O)N/N=C/c1ccc(C(=O)O)cc1`, in assay [3], the IC50 entry is on record as “Not Active”.
Consider `NC(=S)N/N=C/c1ccc(Br)cc1`, for which the IC50 in assay [3] (read-out: IC50) was 3.14 mM.

One may read the IC50 as the midpoint of a concentration-inhibition curve.
